From ChEMBL document CHEMBL4024800, “α-Amino-β-carboxymuconate-ε-semialdehyde Decarboxylase (ACMSD) Inhibitors as Novel Modulators of De Novo Nicotinamide Adenine Dinucleotide (NAD+) Biosynthesis” (J Med Chem, 2018)
pIC50: −log10 of the molar value. In brackets after ≈: the same amount, converted by molar mass. Activity calls are given as the source filed them. No cut-off for these calls is given here.

What was measured:
[1] = biological target: T1, 2-amino-3-carboxymuconate-6-semialdehyde decarboxylase (Homo sapiens, UniProt Q8TDX5); assay: Inhibition of human ACMSD expressed in Pichia pastoris using ACMS as substrate by coupled spectrophotometric assay
Summary of the method: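 Recombinant enzyme purified from Pichia pastoris; ACMS substrate generated in a pre-assay mix from 10 μM 3-hydroxyanthranilic acid by Ralstonia metallidurans 3-hydroxyanthranilate 3,4-dioxygenase, formation monitored at 360 nm. Enzyme and compound then added together; activity from initial rate of absorbance decrease minus a no-enzyme control. Serial dilutions, 1.0% DMSO throughout. IC50 from concentration–response curves, mean ± SD of three independent experiments.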
Target sequence in this assay (Q8TDX5 whole entry): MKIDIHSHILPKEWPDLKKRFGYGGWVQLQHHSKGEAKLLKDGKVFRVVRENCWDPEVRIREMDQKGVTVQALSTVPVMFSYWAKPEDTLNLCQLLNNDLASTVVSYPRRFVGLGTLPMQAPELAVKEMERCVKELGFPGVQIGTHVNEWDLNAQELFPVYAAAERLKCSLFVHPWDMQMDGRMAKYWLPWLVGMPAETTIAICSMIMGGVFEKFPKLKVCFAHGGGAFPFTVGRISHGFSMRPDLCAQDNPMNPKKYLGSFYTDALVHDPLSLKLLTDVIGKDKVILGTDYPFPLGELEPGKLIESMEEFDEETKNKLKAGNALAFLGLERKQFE

[2] = species on record: Homo sapiens; assay: Activity at RXR (unknown origin)
Summary of the method: (§1)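 Eight-point serial dilutions tested in an in-house AlphaScreen-based nuclear receptor panel; activity derived from nonlinear regression curves.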

[3] = species on record: Homo sapiens; assay: Activity at TR (unknown origin); summary of the method: as §1
[4] = biological target: T2, Glucocorticoid receptor (Homo sapiens) (UniProt P04150); assay: Activity at GR (unknown origin); summary of the method: as §1
T2 sequence (whole entry): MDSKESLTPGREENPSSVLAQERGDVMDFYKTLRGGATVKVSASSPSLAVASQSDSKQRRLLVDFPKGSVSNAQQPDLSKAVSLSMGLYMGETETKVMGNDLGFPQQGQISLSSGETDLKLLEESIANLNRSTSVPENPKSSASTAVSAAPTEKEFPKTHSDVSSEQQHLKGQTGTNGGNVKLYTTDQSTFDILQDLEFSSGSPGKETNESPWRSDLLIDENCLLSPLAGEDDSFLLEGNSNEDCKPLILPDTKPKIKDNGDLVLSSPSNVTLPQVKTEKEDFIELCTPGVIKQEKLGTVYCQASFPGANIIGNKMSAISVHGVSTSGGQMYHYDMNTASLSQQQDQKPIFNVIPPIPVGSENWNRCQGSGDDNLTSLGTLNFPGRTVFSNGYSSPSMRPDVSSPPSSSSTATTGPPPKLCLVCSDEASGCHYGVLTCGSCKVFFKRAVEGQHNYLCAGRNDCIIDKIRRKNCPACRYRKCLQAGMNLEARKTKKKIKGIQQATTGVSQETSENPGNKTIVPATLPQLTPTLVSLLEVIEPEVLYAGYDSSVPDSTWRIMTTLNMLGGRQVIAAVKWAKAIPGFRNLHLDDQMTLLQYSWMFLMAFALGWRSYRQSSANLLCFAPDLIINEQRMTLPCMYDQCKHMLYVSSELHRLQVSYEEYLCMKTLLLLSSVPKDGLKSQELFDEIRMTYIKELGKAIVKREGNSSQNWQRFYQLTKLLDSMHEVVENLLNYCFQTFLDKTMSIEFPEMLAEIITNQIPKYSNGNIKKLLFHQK

[5] = species on record: Homo sapiens; assay: Activity at LXR (unknown origin); summary of the method: as §1
[6] = species on record: Homo sapiens; assay: Activity at PPAR (unknown origin); summary of the method: as §1
[7] = biological target: T3, Bile acid receptor (Homo sapiens) (UniProt Q96RI1); assay: Activity at FXR (unknown origin); summary of the method: as §1
T3 sequence (whole entry): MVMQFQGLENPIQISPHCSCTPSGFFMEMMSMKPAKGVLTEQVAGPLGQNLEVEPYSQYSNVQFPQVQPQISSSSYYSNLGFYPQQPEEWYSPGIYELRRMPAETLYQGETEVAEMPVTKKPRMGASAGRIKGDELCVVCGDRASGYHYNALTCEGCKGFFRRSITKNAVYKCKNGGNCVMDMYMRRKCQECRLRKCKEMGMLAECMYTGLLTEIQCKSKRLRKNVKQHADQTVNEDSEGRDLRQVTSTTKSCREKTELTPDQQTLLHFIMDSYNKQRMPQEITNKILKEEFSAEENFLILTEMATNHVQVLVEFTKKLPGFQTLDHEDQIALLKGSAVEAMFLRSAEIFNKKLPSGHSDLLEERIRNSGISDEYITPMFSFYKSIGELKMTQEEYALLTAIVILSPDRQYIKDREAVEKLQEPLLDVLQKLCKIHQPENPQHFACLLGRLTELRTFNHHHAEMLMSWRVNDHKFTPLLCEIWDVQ

[8] = biological target: T4, Vitamin D3 receptor (Homo sapiens) (UniProt P11473); assay: Activity at VDR (unknown origin); summary of the method: as §1
T4 sequence (whole entry): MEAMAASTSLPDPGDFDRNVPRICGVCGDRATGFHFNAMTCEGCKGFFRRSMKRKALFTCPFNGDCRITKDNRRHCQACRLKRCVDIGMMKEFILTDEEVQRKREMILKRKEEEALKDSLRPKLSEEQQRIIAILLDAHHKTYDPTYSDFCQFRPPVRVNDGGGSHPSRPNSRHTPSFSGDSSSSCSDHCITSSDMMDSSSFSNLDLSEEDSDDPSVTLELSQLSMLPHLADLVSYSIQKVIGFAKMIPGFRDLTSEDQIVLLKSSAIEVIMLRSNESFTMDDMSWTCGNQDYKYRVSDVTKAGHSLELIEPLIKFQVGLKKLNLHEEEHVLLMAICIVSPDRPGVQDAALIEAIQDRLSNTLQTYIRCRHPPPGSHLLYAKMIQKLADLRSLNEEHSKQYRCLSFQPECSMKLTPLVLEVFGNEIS

[9] = biological target: T1, 2-amino-3-carboxymuconate-6-semialdehyde decarboxylase; assay: Inhibition of ACMSD in human primary hepatocytes assessed as increase in intracellular NAD+ levels at 5 uM after 48 hrs by NAD/NADH-Glo assay; assay type: cell-based
Target sequence in this assay (Q8TDX5 whole entry, looked up): as the sequence (Q8TDX5 whole entry) above

[10] = biological target: Voltage-gated inwardly rectifying potassium channel KCNH2 (Homo sapiens, UniProt Q12809); assay: Displacement of red fluorescent channel ligand tracer from human ERG expressed in CHO cell membranes
Summary of the method: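 Fluorescence polarisation kit: membranes from CHO cells stably expressing hERG, with a red fluorescent high-affinity tracer; competitors detected by tracer displacement, seen as lowered polarisation. Final DMSO 1%; E-4031 reference.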

[11] = Clearance in CD1 mouse at 0.5 mg/kg, iv measured up to 24 hrs post dose; assay type: ADME, organism-based; conditions: in vivo
Summary of the method: (§2)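 Mice given 0.5 mg/kg IV in saline containing 5% (v/v) DMSO and 20% (v/v) PEG400; blood pharmacokinetic parameters reported as means.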

[12] = Volume of distribution at steady state in CD1 mouse at 0.5 mg/kg, iv measured up to 24 hrs post dose; assay type: ADME, organism-based; conditions: in vivo, read-out: Vdss; summary of the method: as §2
[13] = Drug uptake in mouse central nervous system at 5 mg/kg, po in presence of P-gp inhibitor Elacridar; assay type: ADME, organism-based; conditions: in vivo
[14] = Tmax in CD1 mouse at 5 mg/kg, po measured up to 8 hrs post dose; assay type: ADME, organism-based; conditions: in vivo
Summary of the method: (§3)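 Mice dosed orally at 5 mg/kg in 0.5% (w/v) HPMC in water with 5% (v/v) DMSO; blood, liver and kidney concentrations followed to 8 h. AUC0–8h given in h·ng/mL; parameters reported as means.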

[15] = Drug uptake in mouse central nervous system at 5 mg/kg, po; assay type: ADME, organism-based; conditions: in vivo
[16] = biological target: Cytochrome P450 2C19 (Homo sapiens, UniProt P33261); assay: Inhibition of recombinant human CYP2C19 expressed in baculosomes expression system using fluorogenic-BOMCC as substrate by fluorescent homogeneous assay; assay type: ADME
Summary of the method: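 Recombinant CYP baculosomes with fluorogenic substrates, at concentrations below their Km; homogeneous fluorescence read-out, run in triplicate. IC50 classes: <1 μM potent, 1–10 μM moderate, >10 μM weak or none.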

[17] = Apparent passive permeability from apical to basolateral side in MDCK2-MDR1 cells at 3 uM after 90 mins by LC-MS/MS analysis; assay type: ADME, cell-based, Canis lupus familiaris; conditions: dog, MDCK-MDR1
Summary of the method: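 MDCKII-MDR1 monolayers, HBSS transport medium pH 7.4; compound 3 μM for 90 min, run with and without a P-gp inhibitor, n = 3. Quantified by LC-MS/MS as analyte/internal-standard peak-area ratio; monolayer integrity checked with Lucifer yellow. Papp given in nm/sec, A>B.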

[18] = biological target: T5, Nuclear receptor subfamily 1 group I member 2 (Homo sapiens, UniProt O75469); assay: Activity at PXR (unknown origin); summary of the method: as §1
T5 sequence (O75469 whole entry): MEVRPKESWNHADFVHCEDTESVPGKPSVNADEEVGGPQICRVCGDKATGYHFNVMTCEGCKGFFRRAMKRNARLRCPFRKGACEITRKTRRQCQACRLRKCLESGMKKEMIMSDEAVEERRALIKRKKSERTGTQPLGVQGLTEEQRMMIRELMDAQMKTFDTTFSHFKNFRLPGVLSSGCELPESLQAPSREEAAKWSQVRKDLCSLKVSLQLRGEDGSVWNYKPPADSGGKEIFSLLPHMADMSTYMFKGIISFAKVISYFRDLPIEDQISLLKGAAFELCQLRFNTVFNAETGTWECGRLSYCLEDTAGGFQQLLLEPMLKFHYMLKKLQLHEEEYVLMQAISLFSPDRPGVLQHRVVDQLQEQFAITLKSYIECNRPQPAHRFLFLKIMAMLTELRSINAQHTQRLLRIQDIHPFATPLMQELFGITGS

[19] = Cmax in CD1 mouse at 5 mg/kg, po measured up to 8 hrs after dose; assay type: ADME, organism-based; parameters: dose 5 mg/kg, route oral; conditions: in vivo; summary of the method: as §3
[20] = Solubility of compound in PBS buffer at pH 7.4 after 24 hrs by UV/vis-spectroscopic analysis; assay type: physicochemical
Summary of the method: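 Compound in PBS pH 7.4 with 1% DMSO mixed, incubated 24 h and vacuum-filtered; filtrate read by UV/vis and relative solubility calculated from summed readings against a standard. Reported in mg/mL.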

[21] = AUClast in mouse blood at 5 mg/kg, po measured up to 8 hrs post dose; assay type: ADME, organism-based; parameters: time < 8 hr, dose 5 mg/kg, route oral; summary of the method: as §3
[22] = Cytotoxicity against mouse AML-12 cells assessed as reduction in cell viability after 4 hrs by celltiter-glo assay; assay type: cell-based; conditions: aml-12, 4 h
Summary of the method: (§4)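 HepG2 or AML12 cells, 5 × 10^3 per well, exposed to compound for 4 h at 37 °C. Viability read as ATP by CellTiter-Glo luminescence; tamoxifen control.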

[23] = Oral bioavailability in CD1 mouse at 5 mg/kg measured up to 8 hrs after dose; assay type: ADME, organism-based; conditions: in vivo; summary of the method: as §3
[24] = AUClast in CD1 mouse at 0.5 mg/kg, iv measured up to 24 hrs post dose; assay type: ADME, organism-based; parameters: dose 0.5 mg/kg, time < 24 hr, route intravenous; conditions: in vivo; summary of the method: as §2
[25] = test system: HepG2; assay: Cytotoxicity against human HepG2 cells assessed as reduction in cell viability after 4 hrs by celltiter-glo assay; assay type: cell-based; conditions: hepg2, 4 h; summary of the method: as §4
[26] = AUClast in mouse kidney at 5 mg/kg, po measured up to 8 hrs post dose; assay type: ADME, organism-based; parameters: time < 8 hr, dose 5 mg/kg, route oral; summary of the method: as §3
[27] = Half life in CD1 mouse at 0.5 mg/kg, iv measured up to 24 hrs post dose; assay type: ADME, organism-based; conditions: in vivo; summary of the method: as §2
[28] = AUClast in mouse liver at 5 mg/kg, po measured up to 8 hrs post dose; assay type: ADME, organism-based; parameters: dose 5 mg/kg, time < 8 hr, route oral; summary of the method: as §3
[29] = biological target: Kynurenine 3-monooxygenase (Rattus norvegicus, UniProt O88867); assay: Inhibition of rat liver KMO using [3,5-3H]-kynurenine substrate
Kynurenine 3-monooxygenase, sequence (O88867 whole entry): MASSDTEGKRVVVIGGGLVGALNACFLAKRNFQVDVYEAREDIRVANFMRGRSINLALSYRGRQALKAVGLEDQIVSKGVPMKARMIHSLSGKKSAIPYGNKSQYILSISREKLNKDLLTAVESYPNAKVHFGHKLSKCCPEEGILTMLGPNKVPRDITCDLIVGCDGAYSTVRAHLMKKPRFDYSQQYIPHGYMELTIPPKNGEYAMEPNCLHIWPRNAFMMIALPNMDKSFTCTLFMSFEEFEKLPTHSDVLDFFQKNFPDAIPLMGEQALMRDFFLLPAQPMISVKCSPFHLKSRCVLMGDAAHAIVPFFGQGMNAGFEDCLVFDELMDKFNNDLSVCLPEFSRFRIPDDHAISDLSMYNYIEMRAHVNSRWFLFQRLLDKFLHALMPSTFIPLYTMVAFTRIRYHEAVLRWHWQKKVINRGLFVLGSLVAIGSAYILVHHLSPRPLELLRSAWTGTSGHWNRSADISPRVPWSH

Voltage-gated inwardly rectifying potassium channel KCNH2, sequence (Q12809 whole entry): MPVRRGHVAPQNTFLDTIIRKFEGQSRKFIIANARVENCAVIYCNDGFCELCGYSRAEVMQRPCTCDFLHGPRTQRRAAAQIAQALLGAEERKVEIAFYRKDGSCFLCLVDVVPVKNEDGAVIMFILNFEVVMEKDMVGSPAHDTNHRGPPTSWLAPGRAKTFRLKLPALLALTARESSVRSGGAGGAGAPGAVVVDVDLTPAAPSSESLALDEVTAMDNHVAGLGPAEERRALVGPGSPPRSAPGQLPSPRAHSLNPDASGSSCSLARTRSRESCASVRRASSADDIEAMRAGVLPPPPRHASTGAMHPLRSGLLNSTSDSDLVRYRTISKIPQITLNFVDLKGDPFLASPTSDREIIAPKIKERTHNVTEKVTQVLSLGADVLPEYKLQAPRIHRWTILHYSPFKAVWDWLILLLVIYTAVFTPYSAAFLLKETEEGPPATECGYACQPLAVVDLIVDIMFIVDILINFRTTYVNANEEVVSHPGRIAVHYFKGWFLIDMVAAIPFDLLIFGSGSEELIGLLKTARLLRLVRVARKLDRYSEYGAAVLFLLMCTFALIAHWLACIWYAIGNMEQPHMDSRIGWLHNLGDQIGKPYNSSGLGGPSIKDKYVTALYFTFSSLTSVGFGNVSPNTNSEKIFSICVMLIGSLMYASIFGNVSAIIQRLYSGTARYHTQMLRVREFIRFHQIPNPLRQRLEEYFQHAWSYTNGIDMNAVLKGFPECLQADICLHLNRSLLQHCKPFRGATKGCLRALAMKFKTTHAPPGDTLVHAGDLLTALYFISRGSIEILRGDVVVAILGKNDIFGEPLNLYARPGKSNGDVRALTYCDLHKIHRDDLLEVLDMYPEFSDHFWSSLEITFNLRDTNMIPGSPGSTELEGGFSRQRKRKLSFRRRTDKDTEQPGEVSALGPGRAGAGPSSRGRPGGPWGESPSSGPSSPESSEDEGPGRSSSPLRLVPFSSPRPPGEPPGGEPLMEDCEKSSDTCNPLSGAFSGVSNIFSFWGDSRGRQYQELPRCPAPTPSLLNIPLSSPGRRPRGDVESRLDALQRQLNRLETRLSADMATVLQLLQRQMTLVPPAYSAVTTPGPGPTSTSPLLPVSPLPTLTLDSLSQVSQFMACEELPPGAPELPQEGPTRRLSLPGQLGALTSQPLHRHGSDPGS
Cytochrome P450 2C19, sequence (P33261 whole entry): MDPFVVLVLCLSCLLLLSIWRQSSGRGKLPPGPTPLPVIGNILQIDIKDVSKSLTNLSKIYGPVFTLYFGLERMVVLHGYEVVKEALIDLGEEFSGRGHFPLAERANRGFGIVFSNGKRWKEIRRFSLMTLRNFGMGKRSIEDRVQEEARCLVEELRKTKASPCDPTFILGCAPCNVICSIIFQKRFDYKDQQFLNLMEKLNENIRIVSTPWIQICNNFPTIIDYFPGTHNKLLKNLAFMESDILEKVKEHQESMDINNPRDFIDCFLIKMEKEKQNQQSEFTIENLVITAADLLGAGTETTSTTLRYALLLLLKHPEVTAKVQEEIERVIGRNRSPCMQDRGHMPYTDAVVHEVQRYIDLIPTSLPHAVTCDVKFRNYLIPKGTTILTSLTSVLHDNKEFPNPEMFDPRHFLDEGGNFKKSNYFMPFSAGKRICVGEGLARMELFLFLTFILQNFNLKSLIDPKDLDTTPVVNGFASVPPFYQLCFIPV

## N#Cc1c(-c2cccs2)nc(SCc2cccc(C(=O)O)c2)[nH]c1=O
[1]
  pIC50: 7.70

## N#Cc1c(-c2cccs2)nc(SCc2cccc(-c3noc(C(F)(F)F)n3)c2)[nH]c1=O
[1]
  pIC50: 5.47

## N#Cc1c(-c2cccs2)nc(SCc2cccc(-c3nnn[nH]3)c2)[nH]c1=O
[2]
  Activity: inactive
[3]
  Activity: inactive
[4]
  Activity: inactive
[5]
  Activity: inactive
[6]
  Activity: inactive
[7]
  Activity: inactive
[8]
  Activity: inactive
[9]
  inhibition: Active

## N#Cc1c(C2CCCCC2)nc(SCc2cccc(C(=O)O)c2)[nH]c1=O
[1]
  pIC50: 7.05

## N#Cc1c(-c2ccccc2)nc(SCc2ccccc2)[nH]c1=O
[1]
  pIC50: 5.35

## N#Cc1c(Cl)nc(SCc2cccc(C(=O)O)c2)nc1-c1ccccc1
[1]
  pIC50: 6.50

## N#Cc1c(-c2cccs2)nc(SCc2cccc(-c3nn[nH]n3)c2)[nH]c1=O
[10]
  inhibition (INH): Not Active
[11]
  clearance: 1.2 mL/min/kg
[12]
  Vd: 0.306 L/kg
[13]
  Drug uptake: Not Active
[14]
  Tmax: 2 h
[15]
  Drug uptake: Not Active
[1]
  pIC50: 8.52
[16]
  pIC50: 7.00
[17]
  Papp A→B at 1.5 h, 3 µM: 0.584 ×10⁻⁶ cm/s
[18]
  Activity: Not Active
[19]
  Cmax: 255 ng/mL
[20]
  solubility at 24 h: 1000 µg/mL (≈ 2540 µM)
[21]
  AUC(0-t) at 8 h: 1620 ng·h/mL
[22]
  Activity: Non-Toxic
[23]
  bioavailability: 2.3%
[24]
  AUC(0-t) at 24 h: 6900 ng·h/mL
[25]
  Activity: Non-Toxic
[26]
  AUC(0-t) at 8 h: 2830 ng·h/mL
[27]
  half-life: 4.02 h
[28]
  AUC(0-t) at 8 h: 4290 ng·h/mL

## O=C(O)c1cccc(CSc2nc(-c3ccccc3)c(Cl)c(=O)[nH]2)c1
[1]
  pIC50: 6.82

## O=C(O)c1cccc(CSc2nc(-c3ccccc3)c(Br)c(=O)[nH]2)c1
[1]
  pIC50: 7.00

## O=C(O)c1cccc(CSc2nc(-c3ccccc3)cc(=O)[nH]2)c1
[1]
  pIC50: 5.98

## O=C(O)C1CC1C(=O)c1ccc(Cl)c(Cl)c1 (stereo not given)
[29]
  pIC50: 7.70

## Cc1nc(SCc2cccc(C(=O)O)c2)[nH]c(=O)c1C#N
[1]
  pIC50: 5.72

## N#Cc1c(-c2cccs2)nc(SCc2cccc(C(=O)NO)c2)[nH]c1=O
[1]
  pIC50: 5.76

## N#Cc1c(-c2ccccc2)nc(SCc2cccc(C(=O)O)c2)[nH]c1=O
[1]
  pIC50: 7.35
